# Compound activity deposited in PubChem BioAssay by several laboratories.
# This is a sample that favours compounds with a hit; in the whole collection about 11% have one here.
# mHtt clearance – compounds clearing mutant huntingtin protein. HeLa Exon1htt(103Q)mCFP, aggregate imaging; zero = plate's median compound well. AID 853. hit rate 0.42% among 47,000. inhibition, % at 1.5 µM;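 active = inhibition of aggregate fluorescence above about 70%, also judged a hit by eye on the cell image, limit read from the data, passing the limit was not always enough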;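 also: cells exposed to compound for three days before fixation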
# D1 allo mod – allosterically modulates the human D1 dopamine receptor | P21728 | HEK293 D1, CRE-luciferase, dopamine EC30 potentiation; actives deviate in either direction | B-score at 10 µM | hit rate 5.9% among 58,000 | AID 641;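 active = luminescence count or its row- and column-corrected plate score outside the 99.7% band of the plate's sample wells, on either side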
# SF-1 act – activators of human nuclear receptor SF-1 | hit rate 1.9% among 65,000 | activation, % at 10 µM | CHO-K1 Gal4-SF-1 LBD luciferase reporter; % increase over DMSO SF-1-specific signal;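 active = activation above the mean activation of all tested compounds plus 3 SD, cut at about 50% in these data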
#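 Assay system: CHO-K1 cells co-transfected with Gal4 DBD–human SF-1 LBD, 5xGal4 luciferase reporter; doses: 10 µM only; incubation: 20 h compound exposure at 37 °C after 1 h cell settling; signal: luciferase light emission; evaluation: percent activation versus DMSO; repeats: one test per compound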
# M1 antagonist – antagonists of rat M1 muscarinic receptor. P08482. CHO-M1 cells, Fluo-4 calcium, ACh EC80 antagonist mode; stronger effect = lower value. B-score at 10 µM. hit rate 3.4% among 64,000. AID 628;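 active = calcium fluorescence response, raw or row-and-column corrected B-score, differing from the plate sample mean either way at a set confidence level, mostly lower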
# Target sequence (P08482 whole entry, looked up): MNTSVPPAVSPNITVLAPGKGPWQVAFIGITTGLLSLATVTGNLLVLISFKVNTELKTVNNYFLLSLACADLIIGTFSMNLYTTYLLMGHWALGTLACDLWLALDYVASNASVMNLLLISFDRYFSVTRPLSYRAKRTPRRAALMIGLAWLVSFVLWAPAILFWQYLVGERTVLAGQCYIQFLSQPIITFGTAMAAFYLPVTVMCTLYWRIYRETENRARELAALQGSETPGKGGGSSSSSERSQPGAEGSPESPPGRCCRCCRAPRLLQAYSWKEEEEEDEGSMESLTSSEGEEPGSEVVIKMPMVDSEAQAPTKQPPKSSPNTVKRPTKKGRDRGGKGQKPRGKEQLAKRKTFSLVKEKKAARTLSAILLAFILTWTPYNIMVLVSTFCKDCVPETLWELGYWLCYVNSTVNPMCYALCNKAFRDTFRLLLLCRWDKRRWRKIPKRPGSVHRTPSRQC
# RORA act – activators of human nuclear receptor RORA; P35398; CHO-K1 Gal4-RORA LBD luciferase reporter, luminescence; percent increase over mock-subtracted basal signal; activation, % at 10 µM; hit rate 1.5% among 65,000; AID 560;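 active = activation above the mean of all tested compounds plus 3 SD, cut at about 49% in these data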;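 also: 0% = DMSO-treated RORA cells and 100% = added signal equal to DMSO minus mock-transfected cells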
# M1 ag – M1 muscarinic receptor agonism | CHO-M1 cells, Fluo-4 calcium fluorescence, agonist mode; stronger effect = higher value | B-score at 10 µM | hit rate 3% among 64,000 | AID 626;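 active = fluorescence rise, raw or as B-score row- and column-corrected plate score, outside the 99.7% band of its plate's samples, either direction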
# M1 antag conf – confirmation of rat M1 muscarinic receptor antagonists; CHO-M1 cells, Fluo-4 calcium, ACh EC80 antagonism; stronger effect = lower value; calcium response (max-min fluorescence) at 10 µM; shares compounds with M1 antagonist; hit rate 43% among 1,700;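 active = calcium response below the same-plate mean of wells given acetylcholine alone at its 80%-effect dose, minus 3 SD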;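 also: raw fluorescence intensity difference in arbitrary instrument units and not normalized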
# mGluR4 antag – acts on human mGluR4 in M1 antagonist selectivity test | hit rate 0.9% among 1,700 | fluorescence response (max-min) at 10 µM | CHO-mGluR4 calcium flux, Fluo-4 fluorescence, glutamate EC80; stronger effect = lower value | shares compounds with M1 antagonist;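 active = fluorescence response below the plate's average for near-maximal glutamate wells, less 3 SD of those wells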;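 also: raw unnormalized fluorescence span taken in the window right after glutamate addition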
# * marks the source's active call; other numbers are inactive results; / = no result given.
SMILES,mHtt clearance,D1 allo mod,SF-1 act,M1 antagonist,RORA act,M1 ag,M1 antag conf,mGluR4 antag
N#Cc1c(C(F)(F)F)cc(-c2ccccc2)nc1SCc1nc(N)nc(N2CCOCC2)n1,/,-0.53,-12,-0.18,-2,0.17,/,/
CCn1c(CNc2ccccc2Cl)nnc1SCC(=O)OC1CCCCC1,-5,-0.55,-12,-4.7*,-17,0.55,370*,220
O=C1CC(N2CCC(c3nc4ccccc4s3)CC2)C(=O)N1 (configuration not stated),62,-0.29,3,-1.7*,-4,0.048,664,183
CCOC(=O)Cn1c(=N)n(CCOc2cccc(C)c2)c2ccccc21,24,-0.93,4,-0.8*,-12,-1.5,603,229
COc1ccc(Br)cc1CN1CCCC(C(=O)N2CCCCCC2)C1 (configuration not stated),/,-0.62,-20,-3.1*,-8,-1.6,313*,191
Cc1nc2c(C(=O)N3CCN(c4ccccn4)CC3)cnn2c(C)c1Cc1cccc(Cl)c1,1,-0.13,-8,-2.3*,4,2.2,606,249
COc1cccc(NC(=O)c2oc3ccccc3c2NC(=O)C(C)(C)C)c1,/,-1.5,-10,-3.8*,-14,-0.33,700,243
COC(=O)c1[nH]c2cccc(OC)c2c1NC(=O)CCN1CC(C)CC(C)C1 (configuration not stated),/,/,3,-3.4*,13,0.59,584,266
CC(=O)CC(C)(C)n1nnc(-c2ccccc2)n1,-11,-0.35,-2,-0.5,7,-0.03,/,/
CCC1CCCCN1CCNC(=O)C1CCN(S(=O)(=O)c2c(C)noc2C)CC1 (configuration not stated),/,/,-4,-12*,-10,0.076,385*,179
CNS(=O)(=O)c1cccc(C(=O)OCC(=O)c2cc(C)n(-c3ccc4c(c3)OCO4)c2C)c1,/,-0.038,-4,-2.3*,-6,-0.9,483,164*
O=C(NCCCN1CCN(c2ccccc2F)CC1)C1CCC(=O)N1C1CCCC1 (configuration not stated),/,1.7,1,0.66,4,1.2,/,/
OCCOCCNc1ncnc2c1cnn2-c1ccccc1,-8,-1.3,46,0.15,-5,-1.4,/,/
CC1Cc2ccccc2N1CC(=O)NC(=O)NCc1ccco1 (configuration not stated),/,/,12,-4.1*,2,0.0081,670,244
O=C1C2Sc3[nH]c(=O)sc3C(c3ccccc3)C2C(=O)N1c1ccccc1 (configuration not stated),16,/,/,/,/,/,/,/
CN1CCc2c(sc3ncn4nc(-c5ccccc5O)nc4c23)C1,/,/,5,-3.7*,-7,-0.13,353*,248
CCOC(=O)C1CCCN(c2nc3ccccc3nc2C(C#N)C(=O)OC(C)COC)C1 (configuration not stated),/,/,-9,-1.7,-11,2.9,/,/
CCN(CC)CCCNC(=O)C1c2ccccc2Oc2ccccc21,/,0.23,4,-6.8*,-16,0.05,192*,255
Cc1c(N=Cc2ccco2)c(=O)n(-c2ccccc2)n1C,/,-0.3,5,/,-3,/,/,/
Cc1cc(NC(=O)COC(=O)CCC(=O)c2ccc(F)cc2)no1,/,1.9,-12,0.47,0,-0.96,/,/
O=C(COn1nnc2ccccc21)NCC1CCCCC1,-13,0.58,3,-3*,0,0.074,614,245
c1ccc2c(c1)[nH]c1c(N3CCC4(CC3)OCCO4)ncnc12,/,0.46,-22,-1.3,-41,1.4,/,/
CCC(=O)N1CCc2cc(S(=O)(=O)CCC(=O)NCCC3=CCCCC3)ccc21,33,0.34,5,0.61,-16,-0.35,/,/
O=C(CN1C(=O)C2CC=C(Cl)CC2C1=O)NCc1ccccc1 (configuration not stated),/,0.018,-5,0.017,-14,1.9,/,/
Cn1c(=O)c2c(nc(SCCN3CCOCC3)n2Cc2ccccc2Cl)n(C)c1=O,/,-0.27,1,0.15,10,-0.78,/,/
SMILES,mHtt clearance,D1 allo mod,SF-1 act,M1 antagonist,RORA act,M1 ag,M1 antag conf,mGluR4 antag
OCCN(CCO)CC(O)COCCC12CC3CC(CC(C3)C1)C2 (configuration not stated),-7,/,/,/,/,/,/,/
CCOC(=O)C(C)Sc1ncnc2c1nnn2-c1ccc(F)cc1 (configuration not stated),/,-0.84,-2,-0.82,0,-0.41,/,/
N#CC1=C(N)SC(N)=C(C#N)C1CCc1ccccc1,/,-2.5,-21,-4.6*,-18,1.2,683,260
CCOc1ccccc1NC(=O)C1CCCCN1S(=O)(=O)c1ccc(F)cc1 (configuration not stated),-394,/,/,/,/,/,/,/
CCN(CC)CCNC(=O)c1sc2nc(-c3ccccc3)cn2c1C,/,/,11,-0.79*,10,0.028,345*,212
Cc1cccnc1NC(=O)CSc1nnc(Cc2ccccc2)o1,-53,/,/,/,/,/,/,/
COc1ccc(-c2cn3c(C)c(C(=O)NCc4ccc5c(c4)OCO5)sc3n2)cc1,/,-0.024,-6,0.84,-14,-0.4,/,/
CCCc1cc(=O)[nH]c(SCC(=O)c2cc(C)n(CCOC)c2C)n1,/,0.46,-3,-3.6*,0,0.082,537,198
Cc1cccn2c(=O)c3cc(C(=O)NCCCN4CCCC4=O)n(C)c3nc12,-54,3,11,-3.1*,2,0.13,615*,198
COc1ccc(OC)c(S(=O)(=O)Nc2ccc3oc4c(c3c2)C(=O)CCC4)c1,-64,-0.0095,-15,-1.3*,-11,-0.7,687,178
O=C(NCCCN1CCOCC1)c1cc2cc(Cl)cc(Cl)c2oc1=O,-4,-0.35,-6,-0.45,0,0.0019,/,/
CC(=O)NC12CC3CC(C1)CC(C(=O)OCC(=O)Nc1ncc(Cl)cc1Cl)(C3)C2,-48,0.028,0,-0.0097,1,-0.97,/,/
